Laboratory results reported in ChEMBL document CHEMBL3585257, “Structure-Activity Relationship Studies of 3-epi-Deoxynegamycin Derivatives as Potent Readthrough Drug Candidates” (ACS Med Chem Lett, 2015).
≈ marks a conversion by molar mass, not a printed value.

Key:
COS-7 [1] = assay: (§1) Mutation read through activity in african green monkey COS7 cells transfected with dual-reporter plasmid encoding beta-galactosidase and luciferase genes connected with TGA-containing mouse mdx gene exon 23 nucleotide sequence as premature termination codon assessed as ratio of luciferase activity to beta-galactosidase activity at 200 uM incubated for 48 hrs at 37 degC relative to basal level; format: functional, Chlorocebus aethiops
Summary of the method: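 COS-7 cells transfected with a dual-reporter plasmid: constitutive β-galactosidase upstream of a TGA premature stop codon, luciferase downstream. Compounds tested at 200 μM. Lysate luciferase/β-galactosidase activity ratio expressed relative to untreated (D-MEM) basal level = 1; some series normalized to a reference compound instead. Triplicate, mean ± SD.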

[2] = Drug metabolism in presence of porcine liver esterase assessed as (S)-2-[2-(3,5-Diaminopentanoyl)-1-methylhydrazinyl]acetic acid.2TFA formation in 100 mM pH 7.4 phosphate buffer at 37 degC incubated for 1 to 4 hrs; format: physicochemical; conditions: pig, isolated protein
[3] = Drug metabolism in presence of porcine liver esterase assessed as (S)-2-[2-(3,5-Diaminopentanoyl)-1-methylhydrazinyl]acetic acid.2TFA formation in 100 mM pH 7.4 phosphate buffer at 37 degC; conditions: pig, isolated protein, TDE = time-dependent effect
[4] = Stability in absence of porcine liver esterase assessed as compound remaining in 100 mM pH 7.4 phosphate buffer at 37 degC after 6 hrs; format: physicochemical; conditions: phosphate buffer without porcine liver esterase, read-out: Stability
Summary of the method: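 Ester incubated without esterase in 100 mM phosphate buffer, pH 7.4, at 37 °C for 6 h. Percent compound remaining measured by RP-HPLC.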

[5] = Mutation read through activity in human cell-free protein synthesis system containing beta-galactosidase and luciferase genes connected with TGA-containing mouse mdx gene exon 23 nucleotide sequence as premature termination codon assessed as ratio of luciferase activity to beta-galactosidase activity at 20 uM incubated at 37 degC for 3 hrs relative to basal level
Summary of the method: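 Cell-free translation of the β-galactosidase–TGA–luciferase dual reporter with compound at 20 μM. Readthrough given as luciferase/β-galactosidase ratio relative to no-compound control (= 1). n = 3, mean ± SD.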

COS-7 [6] = assay: as §1, with “20” for “200”; format: functional, Chlorocebus aethiops
COS-7 [7] = assay: as §1, with “activity at 25 to 200 uM” for “activity at 200 uM”; format: functional, cell-based; conditions: Chlorocebus aethiops
Staphylococcus aureus = assay: Toxicity against Staphylococcus aureus NBRC13276; format: functional
Escherichia coli = assay: Toxicity against Escherichia coli NBRC3972; format: functional

SMILES | Ratio (COS-7 [1]) | further results
CN(CC(=O)O)NC(=O)C[C@H](N)C[C@@H](O)CN [NEGAMYCIN] | 1.81 | –
CCNC(=O)CN(C)NC(=O)C[C@@H](N)CCN | 1.42 | –
CN(CC(=O)OCc1ccc(Br)cc1)NC(=O)C[C@@H](N)CCN | 2.98 | –
CN(CC(=O)OCc1ccccc1Cl)NC(=O)C[C@@H](N)CCN | 3.34 | –
CN(CC(=O)O)NC(=O)[C@@H](N)CN | 1.3 | –
CCOC(=O)CN(C)NC(=O)C[C@@H](N)CCN | 2.08 | –
CN(CC(=O)O)NC(=O)C[C@@H](N)CCCN | 2.94 | –
CN(CC(=O)NCc1ccccc1)NC(=O)C[C@@H](N)CCN | 0.8 | –
CN(CC(=O)O)NC(=O)[C@@H](N)CCCN | 0.99 | –
COc1ccc(COC(=O)CN(C)NC(=O)C[C@@H](N)CCN)cc1 | 3.25 | –
CN(CC(=O)OCc1ccc([N+](=O)[O-])cc1)NC(=O)C[C@@H](N)CCN | 3.05 | –
CN(CC(=O)OCc1ccccc1[N+](=O)[O-])NC(=O)C[C@@H](N)CCN | 4.51 | –
CN(CC(=O)OCc1cccc([N+](=O)[O-])c1)NC(=O)C[C@@H](N)CCN | 3.21 | –
CN(CC(=O)OCc1cccc(Br)c1)NC(=O)C[C@@H](N)CCN | 3.75 | –
CN(CC(=O)O)NC(=O)CC(N)CN (single isomer, unassigned) | 1.49 | –
CN[C@@H]1[C@@H](O)[C@@H](O[C@@H]2[C@@H](O)[C@H](O[C@H]3O[C@H]([C@@H](C)O)[C@@H](O)[C@H](O)[C@H]3N)[C@@H](N)C[C@H]2N)OC[C@]1(C)O [GENETICIN] | 6.65 | –
CN(CC(=O)O)NC(=O)[C@@H](N)CCCCN | 1.01 | –
CN(CC(=O)O)NC(=O)C[C@@H](N)CCCCN | 2.05 | –
CN(CC(=O)O)NC(=O)[C@@H](N)CCN | 1.07 | –
CN(CC(=O)OCc1ccccc1)NC(=O)C[C@@H](N)CCN | 4.04 | –
CN(CC(=O)OCc1ccc(Cl)cc1)NC(=O)C[C@@H](N)CCN | 4.21 | –
COc1ccccc1COC(=O)CN(C)NC(=O)C[C@@H](N)CCN | 3.1 | –
CN(CC(=O)OCc1cccc(Cl)c1)NC(=O)C[C@@H](N)CCN | 4.9 | Drug metabolism [2]: metabolite_detected; Drug metabolism [3]: tde; remaining at 6 h [4]: 94%; Ratio [5]: 1.23; Ratio (COS-7 [6]): 3.58
CN(CC(=O)OCc1ccccc1Br)NC(=O)C[C@@H](N)CCN | 3.83 | –
CN(CC(=O)O)NC(=O)C[C@@H](N)CCN | 4.28 | Activity (COS-7 [7]): Dose-dependent effect; MIC (Staphylococcus aureus): 1020 µg/mL (≈ 4.69 mM); MIC (Escherichia coli): ≥ 1020 µg/mL; Ratio [5]: 2.72; Ratio (COS-7 [6]): 3.1
COc1cccc(COC(=O)CN(C)NC(=O)C[C@@H](N)CCN)c1 | 3.71 | –
